Test results taken from paper PMC4224566 (Molecular Pharmaceutics, 2014).

Assay type: physicochemical
Conditions: 0.5 M pH 4.0 acetate buffer, 1 mg/mL, 100 °C, analytical HPLC, LC-MS
Outline: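 Each peptide (about 0.1 mL) was heated in a sealed plastic tube, cooled, and then analysed by reversed-phase C18 analytical HPLC with UV detection. The HPLC ran at 1 mL/min: 5% acetonitrile/0.1% TFA in water/0.1% TFA for 5 min, then rising by 2%/min to 65%. Samples showing decomposition were run on a separate LC-MS. Samples with little or none were heated 30 min more and re-analysed.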

Ph-NCS-E[c(RGDfK)]2 [compound 10]
release of monomer after 10 min heating: obvious release of c(RGDfK)
